# This is a sample that favours compounds with a hit; in the whole collection about 4.1% have one here.
# TAG inh = triacylglycerol accumulation inhibition. H9c2 cells, Nile Red lipid (TAG) fluorescence; cells loaded with 200 µM oleic acid. inhibition, % at 12.5 µM. hit rate 0.66% among 230,000. AID 651582;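 active = pattern-corrected inhibition of lipid staining of at least 50% with the nuclear-stain viability signal not falling by more than 50%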;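 note: 0% = DMSO wells and 100% = triacsin C control wells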
# AHR act = activators of human aryl hydrocarbon receptor | AHR-responsive luciferase reporter cells, luminescence | activation, % at 5 µM | P35869 | hit rate 2.5% among 320,000; in the data active = activation above about 47%;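 note: 0% = vehicle wells and 100% = reference agonist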
# Tb MetRS inh = Trypanosoma brucei MetRS inhibition; inhibition, % at 11.9 µM; purified T. brucei MetRS, ATP depletion, Kinase-Glo luminescence; hit rate 0.4% among 360,000;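 active = inhibition above a per-plate cutoff of the control wells' mean inhibition plus 3 SD, cut at about 5.5% in these data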;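 note: 0% = DMSO wells median and 100% = median of wells with control inhibitor compound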
#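 Measured by: Kinase-Glo luciferase luminescence reporting remaining unconsumed ATP. Material: purified T. brucei MetRS enzyme. Doses: 11.9 µM compound single dose, 0.9% DMSO. Medium: HEPES buffer containing pyrophosphatase, BSA, spermine, DTT. Times: 15 min preincubation, 2 h reaction, all 25 °C. Reagent: methionine, ATP and bulk E. coli tRNA.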
# Efflux pump mplx = inhibitors of Candida antifungal efflux pumps expressed in yeast; S. cerevisiae Candida pump triplex, Nile Red efflux; inhibition, % at 10 µM; hit rate 0.44% among 330,000;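 active = plate passing quality check with inhibition over a set limit, or well fluorescence over plate mean plus 4 SD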;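 note: Nile Red retained in pooled yeast measured as flow cytometry median fluorescence; 0% = buffer negative control and 100% = Enniatin B positive control; higher means more Nile Red kept so more efflux inhibition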
# SMARCA2 act = increases SMARCA2 function in MMTV reporter cells; hit rate 1% among 370,000; activation, % at 9.1 µM; MG213 cells, MMTV-luciferase reporter, dexamethasone, overnight; in the data active = activation above about 7.8%;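 note: 0% = vehicle wells and 100% = reference activator wells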
# AHR act confirm = human AHR activation, confirmation. shares compounds with AHR act. human cells, AHR-responsive luciferase reporter, luminescence. activation, % at 9 µM. hit rate 87% among 2,300; in the data active = activation above about 49%;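 note: HepG2 hepatoma cells carrying a DRE-driven firefly luciferase reporter; 0% = vehicle wells and 100% = reference agonist wells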
# PXR counter = activates human PXR in AHR activator counter-screen. shares compounds with AHR act. cell-based PXR reporter, luciferase luminescence. activation, % at 11.6 µM. hit rate 88% among 2,300. AID 434939; in the data active = activation above about 11%;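 note: human hepatoma DPX-2 cells expressing full-length human PXR; 0% = DMSO and 100% = reference agonist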
# Target sequence (O75469 whole entry, looked up): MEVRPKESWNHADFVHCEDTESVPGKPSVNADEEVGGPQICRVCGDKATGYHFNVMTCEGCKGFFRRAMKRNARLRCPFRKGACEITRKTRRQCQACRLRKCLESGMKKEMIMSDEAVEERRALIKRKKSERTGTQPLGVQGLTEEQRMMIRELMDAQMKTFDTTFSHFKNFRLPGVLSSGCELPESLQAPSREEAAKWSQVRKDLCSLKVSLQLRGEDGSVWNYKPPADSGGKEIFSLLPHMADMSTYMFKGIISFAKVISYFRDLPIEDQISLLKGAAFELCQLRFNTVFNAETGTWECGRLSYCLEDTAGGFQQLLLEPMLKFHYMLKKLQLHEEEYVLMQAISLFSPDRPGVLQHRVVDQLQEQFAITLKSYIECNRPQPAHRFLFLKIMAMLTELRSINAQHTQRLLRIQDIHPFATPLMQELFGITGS
# An asterisk follows results filed as active; . = not tested or not shown.
SMILES,TAG inh,AHR act,Tb MetRS inh,Efflux pump mplx,SMARCA2 act,AHR act confirm,PXR counter
Cc1nc(NC(=O)c2ccco2)sc1-c1csc(Nc2ccc(Cl)cc2Cl)n1,20,88*,0,0,2,75*,26*
O=C(CSc1nnc(-c2ccccc2)c(-c2ccccc2)n1)NCc1ccco1,4,1,-1,0,-3,.,.
CC(=O)N1CC=C2C(C#N)=C(N)C(C#N)(C#N)C(CCc3ccccc3)C2C1 (stereo unspecified),3,80*,0,0,-2,73*,24*
COC(=O)[C@]12C[C@H](CC(=O)N3CCCCC3)C(=O)N(Cc3ccc(Cl)cc3Cl)C1=C[C@H](C1CCCC1)O[C@@H]2C,.,.,.,.,-2,.,.
CC1CCCCC1NC(=O)COC(=O)c1ccccc1NC(=O)c1ccco1 (stereo unspecified),6,7,-1,0,-2,.,.
O=C(/C=C/c1ccccc1[N+](=O)[O-])NNC(=O)c1ccncc1,7,6,-1,0,-2,.,.
O=C(CSc1ccc2ccccc2n1)c1ccc2c(c1)OCO2,-160,103*,-1,0,7,27,24*
c1ccc(CCNc2ncnc3scc(C4COc5ccccc5O4)c23)cc1 (stereo unspecified),-30,99*,0,0,-3,100*,23*
CCC(=O)N(C)C[C@@H]1[C@H](c2ccc(C3=CCCCC3)cc2)[C@H](CO)N1C(=O)CC,.,.,.,.,-1,.,.
COc1ccc(C2CC(c3cccs3)=NN2C(=O)CSc2nc3ccccc3o2)cc1 (stereo unspecified),.,93*,0,0,-3,50*,45*
Clc1cccc2sc(N3CCN(c4ccccc4)CC3)nc12,.,122*,0,0,-1,112*,17*
Cc1nc(N)sc1-c1csc(Nc2ccccn2)n1,.,.,0,.,2,.,.
O=C(NC(=S)Nc1ccc2c(c1)OCCO2)c1ccco1,-5,8,0,0,7,.,.
O=C(N/N=C/c1ccc([N+](=O)[O-])cc1)c1cc2ccccc2o1,9,1,-1,0,-1,.,.
COCc1cc(N2CCNC[C@@H]2C)ccc1N1C[C@@H](C)O[C@@H](C)C1,.,.,.,.,1,.,.
Cc1ccccc1-c1nc2cc(N)ccc2o1,.,4,1,0,2,.,.
COc1cccc(NC(=O)n2ccc3ccc(-c4ccc5cc[nH]c5c4)cc32)c1,.,.,.,.,-1,.,.
Cc1cc(C)cc(NC(=O)N2CCN(Cc3nc4ccccc4c(=O)[nH]3)CC2)c1,.,.,.,.,-6,.,.
O=C(Nc1cccc2ccccc12)c1cc2c(cc1Br)OCO2,.,82*,-1,0,1,95*,120*
O=C(Nc1ccc(Cl)cc1F)c1cccc2ccccc12,.,100*,1,0,3,119*,12*
COc1ccc(/C=N/NC(=O)CCn2c3ccccc3c3ccccc32)cc1O,.,6,-1,0,2,.,.
CC(=O)c1c(C)[nH]c(C(=O)Nc2ccc(Cl)c(S(=O)(=O)N(C)C)c2)c1C,12,81*,0,0,2,83*,53*
COc1cc(NC(=O)C/C(C)=N/NC(=O)C(=O)NC2CCCCC2)c(OC)cc1Cl,-13,97*,0,0,0,11,10
CN(c1ccccc1)c1nc(-n2ccnc2)nc(-n2ccnc2)n1,7,92*,1,0,4,106*,29*
CC(=O)c1c(C)[nH]c(C(=O)Nc2ccc(Cl)cc2F)c1C,.,31,0,0,1,.,.
SMILES,TAG inh,AHR act,Tb MetRS inh,Efflux pump mplx,SMARCA2 act,AHR act confirm,PXR counter
Cn1/c(=N/NC(=O)c2cccc(OC(F)F)c2)sc2ccccc21,.,118*,-1,0,0,110*,119*
Cc1ccc(OCCOc2ccc(Br)cc2/C=N\NC(N)=O)cc1,.,92*,-1,0,0,27,6
Cc1ccc(/C=N\Nc2nc3ccc(Cl)cc3[nH]2)o1,0,165*,0,0,4,117*,22*
COc1ccc(/C=N/Nc2nncn2N)cc1Br,15,88*,1,0,-7,41,12*
CC(=O)c1c(-c2ccccc2)[nH]c2ccccc12,-8,2,-2,0,-1,.,.
Cc1ccc(-n2nc3cc(C)c(N)cc3n2)cc1,13,22,0,1,2,.,.
COc1ccc(OC)c2sc(NC(=O)C3=COCCO3)nc12,15,98*,-1,0,-1,88*,6
COc1cccc(C(=O)Nc2nc3ccccc3[nH]2)c1,3,23,0,0,2,.,.
OCCNc1nc(Nc2ccc(Br)cc2)nc2ccccc12,.,6,.,0,-4,.,.
O=C(Nc1ccc(Cl)cc1)OC[C@@H]1CSCCS(=O)(=O)N1,.,.,.,.,1,.,.
COC(=O)C1=CC(=O)N2CCN=C2S1,.,.,.,.,-1,.,.
CCc1c(C)sc(NC(=O)c2cccs2)c1C#N,.,90*,-1,0,4,90*,39*
Cc1nn(CC(=O)c2ccc3c(c2)OCCO3)c(=O)c(C#N)c1C,2,88*,0,0,0,91*,18*
COC(=O)c1cc2c(c3c4cc(F)ccc4n(S(=O)(=O)c4ccc(C)cc4)c13)C(=O)N(Cc1ccc(C(F)(F)F)cc1)C2,.,.,.,.,-1,.,.
NC(=S)N/N=C\c1ccc(-c2cccc(Cl)c2Cl)o1,7,107*,-1,0,1,110*,26*
N/C(=N\OC(=O)c1cccc(Br)c1)c1ccccn1,.,99*,-1,0,1,95*,4
CCCCc1nnc(NC(=O)C(=O)OCC)s1,-6,-2,0,0,-3,.,.
CC(C)(C)C(=O)NC1CCCCN(Cc2cccc(Cl)c2)C1=O (stereo unspecified),.,.,.,.,-3,.,.
Cc1cc(C)c2oc(-c3cccc(N)c3)nc2c1,11,79*,-1,0,3,128*,15*
COc1cccc(OC)c1C(=O)Nc1nc2ccc([N+](=O)[O-])cc2s1,-3,81*,0,0,-1,75*,9
COc1cc(NC(=O)c2cc(C)on2)cc(C(=O)Nc2cccc(C(F)(F)F)c2)c1,-4,130*,-1,0,-3,106*,21*
O=C(Nc1cccc(C(=O)Nc2ccc(Cl)cn2)c1)c1ccccc1,.,82*,-1,0,1,12,19*
CCOc1cccc(C(=O)Nc2ccc3[nH]ncc3c2)c1,.,93*,-1,0,1,41,23*
Cc1nc(NCCOc2ccccc2)sc1C(=O)Nc1ccccc1,-22,88*,0,0,2,145*,47*
Cc1ccc(NC(=O)c2sccc2-n2cccc2)c(Cl)c1,.,36,-1,0,0,.,.
CN1C(=O)[C@@]2(O[C@H]3C=CC=CN3C3=C2C(=O)CCC3)c2cccc(Br)c21,.,.,.,.,-5,.,.
